# Results as given in ChEMBL document CHEMBL1782042, “Efficient microwave-assisted synthesis and antitumor activity of novel 4,4'-methylenebis[2-(3-aryl-4,5-dihydro-1H-pyrazol-5-yl)phenols]” (Eur J Med Chem, 2011).
# Experiments:
# HCT-15 = assay: Anticancer activity against human HCT15 cells after 48 hrs by sulforhodamine B assay; assay type: functional; settings: HCT-15, 48 h
# Summary of the method: (§1)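 NCI 60-cell-line in vitro screen, second stage: five concentration levels (100, 10, 1.0, 0.1 and 0.01 μM) with 48 h continuous drug exposure. Cell growth was estimated by sulforhodamine B protein staining. GI50 is the drug concentration that gives a 50% reduction in net protein increase relative to control cells over the incubation.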
# UO-31 [1] = assay: Cytotoxicity against human UO31 cells; assay type: cell-based
# Summary of the method: (§2)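 NCI 60 human tumour cell line screen; five concentration levels (100, 10, 1.0, 0.1 and 0.01 μM), 48 h continuous drug exposure. Cell growth estimated by sulforhodamine B (SRB) protein staining. GI50 taken as the drug concentration giving a 50% reduction in net protein increase relative to control cells over the incubation.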
# MCF7 [2] = assay: Cytotoxicity against human MCF7 cells; assay type: cell-based
# Summary of the method: (§3)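 NCI 60 human tumour cell line screen, second stage at five concentrations (100, 10, 1.0, 0.1 and 0.01 μM). Continuous drug exposure for 48 h, with cell growth estimated by sulforhodamine B protein staining. GI50 is the drug concentration giving a 50% reduction in net protein increase relative to control cells over the incubation.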
# Hs-578T [3] = assay: Cytotoxicity against human Hs578T cells; assay type: cell-based; summary of the method: as §3
# BT-549 [4] = assay: Cytotoxicity against human BT549 cells; assay type: cell-based; summary of the method: as §3
# T47D [5] = assay: Cytotoxicity against human T47D cells; assay type: cell-based; summary of the method: as §2
# MDA-MB-468 [6] = assay: Cytotoxicity against human MDA-MB-468 cells; assay type: cell-based; summary of the method: as §3
# SW-620 = assay: Anticancer activity against human SW620 cells after 48 hrs by sulforhodamine B assay; assay type: functional; settings: SW-620, 48 h
# Summary of the method: (§4)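 NCI 60-cell-line screen, second stage. Five concentration levels (100, 10, 1.0, 0.1 and 0.01 μM), 48 h continuous drug exposure. Cell growth was estimated by sulforhodamine B protein staining. GI50 is the concentration giving a 50% reduction in net protein increase relative to control cells over the drug incubation. Compounds entered this stage after an earlier single-dose screen.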
# SNB-19 = assay: Anticancer activity against human SNB19 cells after 48 hrs by sulforhodamine B assay; assay type: functional; settings: SNB-19, 48 h; summary of the method: as §1
# SNB-75 = assay: Anticancer activity against human SNB75 cells after 48 hrs by sulforhodamine B assay; assay type: functional; settings: SNB-75, 48 h; summary of the method: as §4
# U-251 = assay: Anticancer activity against human U251 cells after 48 hrs by sulforhodamine B assay; assay type: functional; settings: U-251, 48 h; summary of the method: as §4
# LOX IMVI = assay: Anticancer activity against human LOXIMVI cells after 48 hrs by sulforhodamine B assay; assay type: functional; summary of the method: as §1
# MDA-MB-435 = assay: Anticancer activity against human MDA-MB-435 cells after 48 hrs by sulforhodamine B assay; assay type: functional; settings: MDA-MB-435, 48 h; summary of the method: as §1
# SK-MEL-2 = assay: Anticancer activity against human SK-MEL-2 cells after 48 hrs by sulforhodamine B assay; assay type: functional; settings: SK-MEL-2, 48 h; summary of the method: as §1
# SK-MEL-5 = assay: Anticancer activity against human SK-MEL-5 cells after 48 hrs by sulforhodamine B assay; assay type: functional; settings: SK-MEL-5, 48 h; summary of the method: as §1
# OVCAR-4 = assay: Anticancer activity against human OVCAR4 cells after 48 hrs by sulforhodamine B assay; assay type: functional; settings: OVCAR-4, 48 h; summary of the method: as §1
# OVCAR-8 = assay: Anticancer activity against human OVCAR8 cells after 48 hrs by sulforhodamine B assay; assay type: functional; settings: OVCAR-8, 48 h; summary of the method: as §1
# NCI/ADR-RES = assay: Anticancer activity against human NCI/ADR-RES cells after 48 hrs by sulforhodamine B assay; assay type: functional; summary of the method: as §1
# 786-0 = assay: Anticancer activity against human 786-0 cells after 48 hrs by sulforhodamine B assay; assay type: functional; settings: 786-0, 48 h; summary of the method: as §1
# ACHN = assay: Anticancer activity against human ACHN cells after 48 hrs by sulforhodamine B assay; assay type: functional; summary of the method: as §1
# RXF 393 = assay: Anticancer activity against human RXF393 cells after 48 hrs by sulforhodamine B assay; assay type: functional; settings: RXF 393, 48 h; summary of the method: as §1
# SN12C = assay: Anticancer activity against human SN12C cells after 48 hrs by sulforhodamine B assay; assay type: functional; summary of the method: as §1
# UO-31 [7] = assay: Anticancer activity against human UO31 cells after 48 hrs by sulforhodamine B assay; assay type: functional; settings: UO-31, 48 h; summary of the method: as §4
# MCF7 [8] = assay: Anticancer activity against human MCF7 cells after 48 hrs by sulforhodamine B assay; assay type: functional; settings: MCF7, 48 h; summary of the method: as §1
# Hs-578T [9] = assay: Anticancer activity against human Hs578T cells after 48 hrs by sulforhodamine B assay; assay type: functional; summary of the method: as §1
# BT-549 [10] = assay: Anticancer activity against human BT549 cells after 48 hrs by sulforhodamine B assay; assay type: functional; settings: BT-549, 48 h; summary of the method: as §1
# T47D [11] = assay: Anticancer activity against human T47D cells after 48 hrs by sulforhodamine B assay; assay type: functional; summary of the method: as §4
# MDA-MB-468 [12] = assay: Anticancer activity against human MDA-MB-468 cells after 48 hrs by sulforhodamine B assay; assay type: functional; settings: MDA-MB-468, 48 h; summary of the method: as §1
# CCRF-CEM = assay: Cytotoxicity against human CCRF-CEM cells; assay type: cell-based; summary of the method: as §3
# K562 = assay: Cytotoxicity against human K562 cells; assay type: cell-based; summary of the method: as §3
# RPMI-8226 = assay: Cytotoxicity against human RPMI8226 cells; assay type: cell-based; summary of the method: as §3
# A549 = assay: Cytotoxicity against human A549 cells; assay type: cell-based; summary of the method: as §3
# HOP-62 = assay: Cytotoxicity against human HOP62 cells; assay type: cell-based; summary of the method: as §3
structure (smiles),measurement,setting,value
Cc1ccc(C2=NNC(c3cc(Cc4ccc(O)c(C5CC(c6ccc(C)cc6)=NN5)c4)ccc3O)C2)cc1 (stereo not drawn),GI50,HCT-15,3.64 µM
same,LC50,UO-31 [1],> 100 µM
same,LC50,MCF7 [2],71.8 µM
same,LC50,Hs-578T [3],> 100 µM
same,LC50,BT-549 [4],> 100 µM
same,LC50,T47D [5],> 100 µM
same,LC50,MDA-MB-468 [6],> 100 µM
same,GI50,SW-620,7.96 µM
same,GI50,SNB-19,6.89 µM
same,GI50,SNB-75,4.98 µM
same,GI50,U-251,5.84 µM
same,GI50,LOX IMVI,7.38 µM
same,GI50,MDA-MB-435,8.52 µM
same,GI50,SK-MEL-2,5.9 µM
same,GI50,SK-MEL-5,1.76 µM
same,GI50,OVCAR-4,5.36 µM
same,GI50,OVCAR-8,6.36 µM
same,GI50,NCI/ADR-RES,7.39 µM
same,GI50,786-0,8.39 µM
same,GI50,ACHN,5.56 µM
same,GI50,RXF 393,4.18 µM
same,GI50,SN12C,8.84 µM
same,GI50,UO-31 [7],4.29 µM
same,GI50,MCF7 [8],3.3 µM
same,GI50,Hs-578T [9],5.58 µM
same,GI50,BT-549 [10],4.66 µM
same,GI50,T47D [11],4.61 µM
same,GI50,MDA-MB-468 [12],2.97 µM
same,LC50,CCRF-CEM,> 100 µM
same,LC50,K562,> 100 µM
same,LC50,RPMI-8226,> 100 µM
same,LC50,A549,> 100 µM
same,LC50,HOP-62,> 100 µM
